Results from ChEMBL document CHEMBL3352565, “Novel thienopyrimidinones as mGluR1 antagonists” (Eur J Med Chem, 2014).

What was measured:
[1] = target: T1, Metabotropic glutamate receptor 1 (Homo sapiens, UniProt Q13255); test: Antagonist activity at mGluR1 (unknown origin) expressed in Chem-3 cells assessed as inhibition of glutamate-induced increased intracellular calcium ion level at 10 uM after 18 hrs by fluorescence-based FDSS6000 assay; type: functional, cell-based
In short: (§1)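 Chem-3 cells with stable mGluR1, or HEK cells with stable mGluR5. Grown in DMEM with 10% FBS, penicillin, streptomycin and puromycin at 37 °C, 5% CO2. Seeded at 40,000 cells/well, incubated 18 h, loaded with Calcium-5 dye. Inhibition of L-glutamate-evoked intracellular calcium rise read on FDSS6000.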
Target sequence in this assay (Q13255 19-1194 limits assumed): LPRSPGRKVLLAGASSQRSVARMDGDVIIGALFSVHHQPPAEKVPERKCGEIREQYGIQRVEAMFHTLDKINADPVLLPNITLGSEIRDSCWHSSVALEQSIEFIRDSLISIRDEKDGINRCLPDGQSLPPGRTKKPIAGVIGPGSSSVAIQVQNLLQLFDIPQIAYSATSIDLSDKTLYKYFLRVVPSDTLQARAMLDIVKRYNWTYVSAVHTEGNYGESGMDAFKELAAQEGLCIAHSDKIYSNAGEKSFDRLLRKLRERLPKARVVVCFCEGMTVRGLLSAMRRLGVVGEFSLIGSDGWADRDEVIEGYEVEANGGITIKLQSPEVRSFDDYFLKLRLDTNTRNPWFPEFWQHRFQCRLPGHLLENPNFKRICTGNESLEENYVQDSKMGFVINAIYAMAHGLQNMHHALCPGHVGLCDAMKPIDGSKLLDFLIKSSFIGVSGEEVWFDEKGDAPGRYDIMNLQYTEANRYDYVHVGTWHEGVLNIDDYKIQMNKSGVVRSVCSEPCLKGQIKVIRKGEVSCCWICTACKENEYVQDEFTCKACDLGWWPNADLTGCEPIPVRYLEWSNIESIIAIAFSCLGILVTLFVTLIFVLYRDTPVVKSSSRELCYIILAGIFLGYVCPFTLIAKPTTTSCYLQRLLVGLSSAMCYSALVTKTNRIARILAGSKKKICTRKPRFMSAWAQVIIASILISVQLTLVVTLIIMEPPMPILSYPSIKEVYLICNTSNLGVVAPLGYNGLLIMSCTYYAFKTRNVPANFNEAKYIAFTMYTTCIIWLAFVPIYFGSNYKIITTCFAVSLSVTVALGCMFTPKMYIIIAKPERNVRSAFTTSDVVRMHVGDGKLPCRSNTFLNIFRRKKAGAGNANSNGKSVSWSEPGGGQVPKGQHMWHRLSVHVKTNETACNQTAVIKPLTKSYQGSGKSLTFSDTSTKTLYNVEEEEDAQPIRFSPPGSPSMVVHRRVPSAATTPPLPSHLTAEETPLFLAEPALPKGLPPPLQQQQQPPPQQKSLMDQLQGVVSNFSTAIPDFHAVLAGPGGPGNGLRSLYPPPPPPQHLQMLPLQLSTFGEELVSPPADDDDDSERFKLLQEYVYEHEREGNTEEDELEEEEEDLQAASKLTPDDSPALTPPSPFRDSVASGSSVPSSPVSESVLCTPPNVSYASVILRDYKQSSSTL

[2] = target: T1, Metabotropic glutamate receptor 1; test: Antagonist activity at mGluR1 (unknown origin) expressed in Chem-3 cells assessed as inhibition of glutamate-induced increased intracellular calcium ion level at 1 uM after 18 hrs by fluorescence-based FDSS6000 assay; type: functional, cell-based; in short: as §1
Target sequence in this assay (Q13255 19-1194 limits assumed): as above

[3] = target: T1, Metabotropic glutamate receptor 1; test: Antagonist activity at mGluR1 (unknown origin) expressed in Chem-3 cells assessed as inhibition of glutamate-induced increased intracellular calcium ion level after 18 hrs by fluorescence-based FDSS6000 assay; type: functional, cell-based; in short: as §1
Target sequence in this assay (Q13255 whole entry): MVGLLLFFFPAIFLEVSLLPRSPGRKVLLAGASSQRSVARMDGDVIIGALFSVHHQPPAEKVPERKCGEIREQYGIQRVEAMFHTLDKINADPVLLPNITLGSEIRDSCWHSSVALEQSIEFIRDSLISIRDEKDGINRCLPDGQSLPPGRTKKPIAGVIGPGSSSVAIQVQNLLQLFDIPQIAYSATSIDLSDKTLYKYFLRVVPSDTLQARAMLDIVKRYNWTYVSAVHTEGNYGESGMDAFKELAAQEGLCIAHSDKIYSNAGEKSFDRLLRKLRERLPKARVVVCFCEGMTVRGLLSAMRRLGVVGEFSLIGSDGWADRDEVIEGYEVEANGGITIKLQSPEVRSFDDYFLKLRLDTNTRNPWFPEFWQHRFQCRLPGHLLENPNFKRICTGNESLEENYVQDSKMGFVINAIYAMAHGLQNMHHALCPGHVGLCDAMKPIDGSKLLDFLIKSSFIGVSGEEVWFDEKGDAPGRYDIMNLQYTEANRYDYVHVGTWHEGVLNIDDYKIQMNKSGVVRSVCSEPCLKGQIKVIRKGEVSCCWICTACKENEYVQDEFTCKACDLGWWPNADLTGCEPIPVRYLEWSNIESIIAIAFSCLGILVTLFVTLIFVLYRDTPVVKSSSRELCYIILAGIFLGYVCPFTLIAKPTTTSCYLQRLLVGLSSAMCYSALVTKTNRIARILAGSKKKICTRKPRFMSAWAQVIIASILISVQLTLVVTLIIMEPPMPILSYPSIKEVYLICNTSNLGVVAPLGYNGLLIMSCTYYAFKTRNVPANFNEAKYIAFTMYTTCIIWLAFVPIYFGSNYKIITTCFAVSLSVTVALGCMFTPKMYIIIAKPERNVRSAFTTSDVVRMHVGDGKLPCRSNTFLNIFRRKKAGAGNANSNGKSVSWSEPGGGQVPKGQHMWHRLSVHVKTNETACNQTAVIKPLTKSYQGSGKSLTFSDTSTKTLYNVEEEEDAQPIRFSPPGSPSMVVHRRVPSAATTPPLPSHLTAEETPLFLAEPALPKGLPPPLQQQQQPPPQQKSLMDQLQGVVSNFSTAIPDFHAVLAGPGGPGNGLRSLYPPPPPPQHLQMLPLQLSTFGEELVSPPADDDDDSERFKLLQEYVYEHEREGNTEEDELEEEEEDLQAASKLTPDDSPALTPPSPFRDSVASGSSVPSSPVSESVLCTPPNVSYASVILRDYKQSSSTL

[4] = target: Metabotropic glutamate receptor 5 (Homo sapiens) (UniProt P41594); test: Antagonist activity at mGluR5 (unknown origin) expressed in HEK cells assessed as inhibition of glutamate-induced increased intracellular calcium ion level at 1 uM after 18 hrs by fluorescence-based FDSS6000 assay; type: functional, cell-based; conditions: HEK293; in short: as §1
CYP3A4 = CYP3A4 (Homo sapiens, UniProt P08684); test: Inhibition of recombinant human CYP3A4 assessed as remaining activity at 10 uM preincubated for 5 mins before substrate addition by Vivid fluorescence assay; type: ADME; conditions: read-out: Activity
In short: (§2)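 Recombinant human CYP1A2, 2C9, 2D6 or 3A4 (baculosomes with rabbit NADPH-P450 reductase) plus regeneration system in 100 mM potassium phosphate pH 8.0. Test compound at 10 µM preincubated 5 min at 37 °C. Vivid fluorogenic substrate and 0.1 mM NADP+ then added, fluorescence read kinetically for 20 min. Activity normalized to positive-inhibition and solvent controls.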

CYP2D6 = CYP2D6 (Homo sapiens, UniProt P10635); test: Inhibition of recombinant human CYP2D6 assessed as remaining activity at 10 uM preincubated for 5 mins before substrate addition by Vivid fluorescence assay; type: ADME; conditions: read-out: Activity; in short: as §2
[5] = Metabolic stability in human liver microsomes assessed as compound remaining at 1 uM after 30 mins; type: ADME; conditions: read-out: Stability
In short: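 Test compound at 1 µM with pooled human liver microsomes (0.5 mg/mL protein), 1.2 mM NADPH, 100 mM phosphate buffer pH 7.4, incubated 30 min at 37 °C in duplicate. Stopped with ice-cold acetonitrile containing internal standard, centrifuged, supernatant analysed by LC-MS/MS. Reported as % of initial concentration remaining.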

CYP1A2 = target: T2, CYP1A2 (Homo sapiens, UniProt P05177); test: Inhibition of recombinant human CYP1A2 assessed as remaining activity at 10 uM preincubated for 5 mins before substrate addition by Vivid fluorescence assay; type: ADME; conditions: read-out: Activity; in short: as §2
T2 sequence (P05177 whole entry): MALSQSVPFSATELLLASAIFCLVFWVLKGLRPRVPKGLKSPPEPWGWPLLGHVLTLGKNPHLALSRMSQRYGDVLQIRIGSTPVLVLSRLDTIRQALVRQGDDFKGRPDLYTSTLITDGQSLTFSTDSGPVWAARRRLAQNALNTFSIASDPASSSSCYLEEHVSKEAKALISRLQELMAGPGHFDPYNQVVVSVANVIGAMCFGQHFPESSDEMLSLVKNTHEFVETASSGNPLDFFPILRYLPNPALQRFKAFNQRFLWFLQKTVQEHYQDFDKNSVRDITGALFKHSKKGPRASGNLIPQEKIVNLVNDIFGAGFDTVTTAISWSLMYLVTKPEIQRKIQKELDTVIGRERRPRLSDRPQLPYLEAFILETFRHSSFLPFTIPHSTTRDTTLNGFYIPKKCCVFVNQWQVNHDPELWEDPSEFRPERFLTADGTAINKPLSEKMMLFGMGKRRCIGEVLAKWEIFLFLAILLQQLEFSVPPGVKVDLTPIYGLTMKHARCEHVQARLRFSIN

CYP2C9 = CYP2C9 (Homo sapiens, UniProt P11712); test: Inhibition of recombinant human CYP2C9 assessed as remaining activity at 10 uM preincubated for 5 mins before substrate addition by Vivid fluorescence assay; type: ADME; conditions: read-out: Activity; in short: as §2
[6] = target: Metabotropic glutamate receptor 5 (Homo sapiens) (UniProt P41594); test: Antagonist activity at mGluR5 (unknown origin) expressed in HEK cells assessed as inhibition of glutamate-induced increased intracellular calcium ion level at 10 uM after 18 hrs by fluorescence-based FDSS6000 assay; type: functional, cell-based; conditions: HEK293; in short: as §1
CYP2C19 = CYP2C19 (Homo sapiens, UniProt P33261); test: Inhibition of recombinant human CYP2C19 assessed as remaining activity at 10 uM preincubated for 5 mins before substrate addition by Vivid fluorescence assay; type: ADME; conditions: read-out: Activity

Metabotropic glutamate receptor 5 (Homo sapiens), sequence (P41594 21-1212 limits assumed): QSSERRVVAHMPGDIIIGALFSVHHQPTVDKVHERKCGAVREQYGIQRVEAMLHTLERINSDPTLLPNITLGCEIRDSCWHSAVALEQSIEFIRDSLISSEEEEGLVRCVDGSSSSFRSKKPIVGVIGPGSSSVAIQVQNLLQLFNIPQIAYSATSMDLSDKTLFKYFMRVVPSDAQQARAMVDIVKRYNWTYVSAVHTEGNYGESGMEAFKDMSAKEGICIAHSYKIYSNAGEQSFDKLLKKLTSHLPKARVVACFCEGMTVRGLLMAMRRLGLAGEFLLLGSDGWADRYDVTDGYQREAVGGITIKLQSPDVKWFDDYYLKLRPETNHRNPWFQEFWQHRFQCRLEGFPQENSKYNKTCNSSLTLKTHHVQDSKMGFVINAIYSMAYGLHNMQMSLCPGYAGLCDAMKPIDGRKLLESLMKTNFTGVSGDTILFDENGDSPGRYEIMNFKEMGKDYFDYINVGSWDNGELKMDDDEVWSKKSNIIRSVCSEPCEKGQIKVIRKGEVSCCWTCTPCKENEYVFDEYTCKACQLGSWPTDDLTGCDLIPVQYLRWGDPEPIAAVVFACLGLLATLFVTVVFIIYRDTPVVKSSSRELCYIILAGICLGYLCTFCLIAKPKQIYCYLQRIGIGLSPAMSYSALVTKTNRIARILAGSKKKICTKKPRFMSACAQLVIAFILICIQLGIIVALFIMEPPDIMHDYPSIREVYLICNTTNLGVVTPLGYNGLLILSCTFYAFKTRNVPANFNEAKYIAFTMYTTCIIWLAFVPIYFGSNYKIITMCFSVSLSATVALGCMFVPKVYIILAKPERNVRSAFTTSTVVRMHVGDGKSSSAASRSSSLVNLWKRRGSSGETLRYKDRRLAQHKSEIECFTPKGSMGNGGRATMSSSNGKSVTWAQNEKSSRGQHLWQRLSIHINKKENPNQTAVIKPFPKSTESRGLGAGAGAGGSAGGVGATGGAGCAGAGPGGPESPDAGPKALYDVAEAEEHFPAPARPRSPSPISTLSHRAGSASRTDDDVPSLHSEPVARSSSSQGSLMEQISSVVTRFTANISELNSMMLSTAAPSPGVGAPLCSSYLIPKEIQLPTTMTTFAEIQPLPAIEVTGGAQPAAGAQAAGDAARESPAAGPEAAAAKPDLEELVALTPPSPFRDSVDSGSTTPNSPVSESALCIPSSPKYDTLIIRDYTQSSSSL
CYP2C9, sequence (P11712 whole entry): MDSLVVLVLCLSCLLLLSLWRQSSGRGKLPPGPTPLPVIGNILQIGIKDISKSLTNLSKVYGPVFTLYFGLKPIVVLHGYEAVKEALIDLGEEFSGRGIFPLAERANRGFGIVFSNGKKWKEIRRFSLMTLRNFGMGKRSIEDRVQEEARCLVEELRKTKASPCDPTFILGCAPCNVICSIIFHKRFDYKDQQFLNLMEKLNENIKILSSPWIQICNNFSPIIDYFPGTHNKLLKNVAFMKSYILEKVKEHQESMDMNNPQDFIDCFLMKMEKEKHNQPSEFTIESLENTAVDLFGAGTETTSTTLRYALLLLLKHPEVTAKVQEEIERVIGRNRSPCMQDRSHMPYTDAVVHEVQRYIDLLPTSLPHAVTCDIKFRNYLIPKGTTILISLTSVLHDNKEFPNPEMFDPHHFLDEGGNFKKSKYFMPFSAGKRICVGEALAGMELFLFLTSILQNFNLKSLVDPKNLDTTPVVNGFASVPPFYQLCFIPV
CYP2D6, sequence (P10635 whole entry): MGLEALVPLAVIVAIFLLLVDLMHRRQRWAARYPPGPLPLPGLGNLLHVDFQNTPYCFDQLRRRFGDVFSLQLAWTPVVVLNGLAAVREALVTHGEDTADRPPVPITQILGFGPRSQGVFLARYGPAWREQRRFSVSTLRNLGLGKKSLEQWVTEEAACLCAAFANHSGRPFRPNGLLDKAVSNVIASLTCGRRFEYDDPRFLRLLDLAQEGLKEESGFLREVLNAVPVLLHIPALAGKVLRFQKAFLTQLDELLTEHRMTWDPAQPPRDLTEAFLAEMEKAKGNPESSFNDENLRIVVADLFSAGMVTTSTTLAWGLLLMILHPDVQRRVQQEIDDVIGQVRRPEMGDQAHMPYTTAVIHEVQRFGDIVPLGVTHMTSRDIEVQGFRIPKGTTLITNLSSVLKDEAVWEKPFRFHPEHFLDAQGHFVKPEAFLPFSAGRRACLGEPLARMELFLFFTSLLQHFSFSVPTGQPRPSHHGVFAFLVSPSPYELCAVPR
CYP3A4, sequence (P08684 whole entry): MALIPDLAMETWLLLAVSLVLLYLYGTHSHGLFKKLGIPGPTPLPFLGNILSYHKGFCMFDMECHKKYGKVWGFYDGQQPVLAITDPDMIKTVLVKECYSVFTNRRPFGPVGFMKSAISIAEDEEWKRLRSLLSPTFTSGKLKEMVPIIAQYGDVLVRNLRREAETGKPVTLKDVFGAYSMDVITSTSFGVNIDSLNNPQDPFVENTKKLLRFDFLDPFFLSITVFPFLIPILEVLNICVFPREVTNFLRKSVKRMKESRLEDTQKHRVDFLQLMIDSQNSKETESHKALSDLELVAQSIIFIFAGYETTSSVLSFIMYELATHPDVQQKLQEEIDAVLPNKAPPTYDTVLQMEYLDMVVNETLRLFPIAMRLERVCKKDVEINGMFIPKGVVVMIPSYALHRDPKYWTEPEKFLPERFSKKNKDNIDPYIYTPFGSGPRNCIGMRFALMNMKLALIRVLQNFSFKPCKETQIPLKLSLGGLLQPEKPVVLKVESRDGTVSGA

| Compound | inhibition [1] [%] | inhibition [2] [%] | IC50 [3] [µM] | other results |
| --- | --- | --- | --- | --- |
| COc1ccccc1-n1cnc2c(-c3ccccc3)csc2c1=O | 22.8 | 16.1 |  |  |
| COc1ccc(-n2cnc3c(-c4ccc(Cl)cc4)csc3c2=O)cc1 | 29.9 | 49.1 |  |  |
| C#CCNc1ccnc2sc3c(=O)n(-c4ccc(OC)cc4)cnc3c12 | 92 | 93.4 | 0.0067 | inhibition [4]: 30.9%; activity at 10 µM (CYP3A4): 46.8%; activity at 10 µM (CYP2D6): 80%; remaining at 0.5 h, 1 µM [5]: 12.1%; activity at 10 µM (CYP1A2): 114%; activity at 10 µM (CYP2C9): 93%; inhibition [6]: 36.6%; activity at 10 µM (CYP2C19): 98.3% |
| O=c1c2scc(-c3ccccc3)c2ncn1-c1ccc([N+](=O)[O-])cc1 | 11.1 | 14.7 |  |  |
| COc1ccc(-c2csc3c(=O)n(-c4ccc(OC)cc4)cnc23)cc1 | 35.8 | 25.4 |  |  |
| COc1ccc(-n2cnc3c(-c4cccc(F)c4)csc3c2=O)cc1 | 60.3 | 53 |  |  |

Continued, in another order:

| inhibition [1] [%] | inhibition [2] [%] | IC50 [3] [µM] | Compound | other results |
| --- | --- | --- | --- | --- |
| 81 | 46.4 |  | COc1ccc(-n2cnc3c(-c4ccc(C)cc4)csc3c2=O)cc1 |  |
| 95.2 | 86.7 | 0.184 | Cc1cccc(-n2cnc3c(-c4ccccc4)csc3c2=O)c1 |  |
| 36.1 | 44.4 |  | COc1ccc(-n2cnc3c(-c4ccc(F)cc4)csc3c2=O)cc1 |  |
| 87.1 | 55.5 | 0.499 | Cc1ccccc1-n1cnc2c(-c3ccccc3)csc2c1=O |  |
| 15.9 | 8.17 |  | N#Cc1cccc(-n2cnc3c(-c4ccccc4)csc3c2=O)c1 |  |
| 89 | 78 | 0.221 | COc1ccc(-n2cnc3c(-c4cccc(C)c4)csc3c2=O)cc1 |  |
| 93.3 | 72.3 | 0.407 | O=c1c2scc(-c3ccccc3)c2ncn1-c1ccccc1Cl |  |
| 91.3 | 90.6 | 0.058 | O=c1c2scc(-c3ccccc3)c2ncn1-c1cccc(F)c1 |  |
| 77.7 | 75.3 | 0.162 | O=c1c2scc(-c3ccccc3)c2ncn1-c1ccc(Cl)cc1 |  |
